The test system of one data set is HL-60. The data set can be described thus: Growth inhibition of human HL60 cells after 48 hrs by SRB assay. As to conditions: HL-60, 48 h. It is filed as functional. An outline of the steps: (§1)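 NCI DTP panel cells grown in RPMI 1640 with 5% FBS and 2 mM L-glutamine, preincubated 24 h, then given five concentrations (10-fold or ½-log dilutions from DMSO stock) for 48 h at 37 °C. Cells fixed with TCA, stained with SRB, absorbance read at 515 nm, with time-zero plates as reference.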

The subject of another data set is KM12. As to the kind of experiment: Growth inhibition of human KM12 cells after 48 hrs by SRB assay. It is filed as functional. As to conditions: KM12, 48 h. An outline of the steps:
as §1

The test system of another data set is SF-295. The data set can be described thus: Growth inhibition of human SF295 cells after 48 hrs by SRB assay. As to conditions: SF-295, 48 h. Format: functional. The gist of the method: as §1
Another data set has as its system Malme-3M. As to the kind of experiment: Growth inhibition of human MALME-3M cells after 48 hrs by SRB assay. It is filed as functional. An outline of the steps: as §1
The subject of another data set is MDA-MB-435. The data set can be described thus: Growth inhibition of human MDA-MB-435 cells after 48 hrs by SRB assay. It is filed as functional. The conditions noted are these: MDA-MB-435, 48 h. The gist of the method:
as §1

The test system of a further data set is OVCAR-8. The data set can be described thus: Growth inhibition of human OVCAR8 cells after 48 hrs by SRB assay. The conditions noted are these: OVCAR-8, 48 h. It is filed as functional. The gist of the method:
as §1

For the next data set, the system named is NCI/ADR-RES. As to the kind of experiment: Growth inhibition of human NCI/ADR-RES cells after 48 hrs by SRB assay. Format: functional. An outline of the steps:
as §1

The test system of another data set is CAKI-1. As to the kind of experiment: Growth inhibition of human Caki1 cells after 48 hrs by SRB assay. Format: functional. The conditions noted are these: CAKI-1, 48 h. An outline of the steps: as §1
A further data set has as its system TK-10. As to the kind of experiment: Growth inhibition of human TK10 cells after 48 hrs by SRB assay. Format: functional. As to conditions: TK-10, 48 h. The gist of the method: (§2)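 Run by the NCI Developmental Therapeutics Program: cells in RPMI 1640 with 5% FBS and 2 mM L-glutamine, plated at 5000–40,000 cells/well and grown 24 h before dosing. Drug (DMSO stock) given at five concentrations for 48 h at 37 °C, 5% CO2. Adherent cells fixed with cold TCA, stained with 0.4% SRB and read at 515 nm. GI50, TGI and LC50 taken from the time-zero, control and treated absorbances.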

Another data set deals with UO-31. The data set can be described thus: Growth inhibition of human UO31 cells after 48 hrs by SRB assay. The conditions noted are these: UO-31, 48 h. Format: functional. The gist of the method: as §2
In a further data set the test system is PC-3. As to the kind of experiment: Growth inhibition of human PC3 cells after 48 hrs by SRB assay. The conditions noted are these: PC-3, 48 h. Format: functional. An outline of the steps:
as §1

A further data set relates to DU-145. As to the kind of experiment: Growth inhibition of human DU145 cells after 48 hrs by SRB assay. The conditions noted are these: DU-145, 48 h. Format: functional. An outline of the steps:
as §1

In a further data set the test system is MCF7. The data set can be described thus: Growth inhibition of human MCF7 cells after 48 hrs by SRB assay. The conditions noted are these: MCF7, 48 h. It is filed as functional. An outline of the steps: as §1
Data set [1] in a line: Growth inhibition of human Hs 578T cells after 48 hrs by SRB assay. It is filed as functional. An outline of the steps:
as §1

The subject of another data set is MDA-MB-468. The data set can be described thus: Growth inhibition of human MDA-MB-468 cells after 48 hrs by SRB assay. It is filed as functional. As to conditions: MDA-MB-468, 48 h. The gist of the method:
as §1

In data set [2] the test system is K562. As to the kind of experiment: Cell cycle distribution in human K562 cells assessed as increase in accumulation at G2/M phase at 1 to 4 uM after 24 hrs by flow cytometry. Format: functional, cell-based. An outline of the steps:
(§3)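 K562 exposed 24 h to 1, 2 or 4 μM. Washed cells resuspended in hypotonic propidium iodide (50 μg/ml in 0.1% sodium citrate plus 0.03% NP-40), incubated 30 min. DNA-content histograms acquired by flow cytometry give the G0–G1, S and G2-M fractions.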

The test system of data set [3] is K562. The data set can be described thus: Cell cycle distribution in human K562 cells assessed as decrease in accumulation at G0/G1 phase at 1 to 4 uM after 24 hrs by flow cytometry. It is filed as functional, cell-based. An outline of the steps:
as §3

Data set [4] concerns K562. The data set can be described thus: Induction of apoptosis in human K562 cells assessed as accumulation of hypodiploid nuclei after 48 hrs by FITC- conjugated annexin-V/propidium iodide based flow cytometry. Format: functional, cell-based. The conditions noted are these: K562, 48 h. An outline of the steps:
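K562 cells treated with various concentrations for 48 h. Apoptosis scored as the percentage of hypodiploid nuclei in the sub-G0–G1 peak after hypotonic propidium iodide staining (50 μg/ml in 0.1% sodium citrate, 0.03% NP-40, 30 min), measured by flow cytometry. Annexin-V-FITC/PI staining, 15 min at 20 °C, also read by flow cytometry. Mean ±SE shown.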

Data set [5] has as its system PtK2. As to the kind of experiment: Inhibition of tubulin polymerization in Potorous tridactylus PtK2 cells assessed as microtubule disruption at 10 uM after 24 hrs by immunofluorescence microscopy. Format: cell-based. The gist of the method: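 PtK2 (Potorous tridactylis kidney) cells treated 24 h at 37 °C at 10 μM. Then fixed and stained directly with Cy3-anti-β-tubulin and FITC-anti-β-actin monoclonal antibodies and imaged by epifluorescence microscopy. Combretastatin A-4 (1 μM) and latrunculin A (1 μM) used as references.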

The test system of data set [6] is PtK2. As to the kind of experiment: Binding affinity to actin in Potorous tridactylus PtK2 cells at 10 uM. Format: cell-based. An outline of the steps:
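PtK2 (Potorous tridactylus kidney) cells treated 24 h at 37 °C, then fixed and stained by direct immunofluorescence with Cy3-anti-β-tubulin and FITC-anti-β-actin monoclonals. Microtubule and microfilament networks were examined by epifluorescence microscopy.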

The species entered for data set [7] is Bos taurus. As to the kind of experiment: Inhibition of purified bovine brain tubulin polymerization by turbidimetry. The gist of the method:
(§4)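 Purified bovine brain tubulin. Reaction mixtures preincubated at 30 °C without GTP, chilled on ice, then given 0.4 mM GTP at 0 °C. Temperature jumped to 30 °C and held 20 min while turbidity was followed spectrophotometrically. Maximal rate and extent of assembly compared with a control run in the same experiment. Concentrations tested up to 40 μM.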

For data set [8], the species on record is Bos taurus. The data set can be described thus: Inhibition of purified bovine brain tubulin microtubule assembly up to 40 uM. The gist of the method:
as §4

Data set [9] concerns K562. As to the kind of experiment: Cell cycle distribution in human K562 cells assessed as blocked at M phase at 1 uM after 24 hrs by ethidium bromide/acridine orange staining (reference value: 1%). Format: functional. An outline of the steps: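 K562 exposed to 1 μM for 24 h, then stained with ethidium bromide and acridine orange. The percentage of cells arrested in mitosis was scored morphologically; untreated cells served as control.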

A further data set has as its system Mus musculus. As to the kind of experiment: Toxicity in non-tumorated mouse at 400 mg/kg. It is filed as organism-based. The arrangement: dose 400 mg/kg. The conditions noted are these: in vivo. An outline of the steps:
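Run by the NCI in vivo toxicity assay in non-tumored mice, at a dose of 400 mg/kg.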

Data set [10] has as its system K562. As to the kind of experiment: Induction of apoptosis in human K562 cells assessed as induction in morphological alterations at 2 uM after 24 hrs ny phase contrast invertoscope. Format: functional, cell-based. An outline of the steps: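 Living K562 cells in culture medium, exposed 24 h to 2, 5 or 10 μM or left untreated, then viewed by phase contrast invertoscope at 40× magnification for morphologic alterations.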

Results on two molecules are retold here after ChEMBL document CHEMBL1795311, “Synthesis, antiproliferative activity, and mechanism of action of a series of 2-{[(2E)-3-phenylprop-2-enoyl]amino}benzamides” (Eur J Med Chem, 2011).

Calls of active or inactive are those of the source. The rule behind the calls is not given here.

Turning to `NC(=O)c1cc(Cl)ccc1NC(=O)/C=C/c1ccccc1`, the GI50 is 1420 nM with HL-60; 1690 nM in the data set on KM12; 1400 nM in the data set on SF-295; 2680 nM in the data set on Malme-3M; 492 nM in the data set on MDA-MB-435; 3890 nM with OVCAR-8. For the same molecule, the GI50 with NCI/ADR-RES worked out at 2240 nM; with CAKI-1 it was 263 nM; in the data set on TK-10, 5510 nM; in the data set with UO-31 it was 3570 nM; in the data set on PC-3 it was 3150 nM; in the data set on DU-145, 2160 nM. Further, the values for the GI50 (with MCF7; in data set [1]; in the data set with MDA-MB-468) were 1740 nM, 2040 nM and 1170 nM, respectively.
For `NC(=O)c1cc(I)ccc1NC(=O)/C=C/c1ccccc1`, the 50% growth inhibitory concentration (GI50) was 54.2 nM in the data set with HL-60; 499 nM with KM12; 350 nM with SF-295; 1600 nM in the data set on Malme-3M; 1060 nM in the data set with OVCAR-8; 648 nM in the data set with CAKI-1. The GI50 is 3150 nM in the data set with TK-10; 3530 nM in the data set with UO-31; 628 nM with PC-3; 477 nM with DU-145; 450 nM in the data set on MCF7; 375 nM in data set [1]. Further, the result with K562 [2], in the data set with K562 [3], in the data set with PtK2 [5], in the data set with PtK2 [6], in the data set filed under Bos taurus [7] and with K562 [10] was Active. Further, in the data set on K562 [4], the AC50 worked out at 3700 nM. Further, the outcome in the data set listed under Bos taurus [8] was inactive. Moreover, the Activity in the data set on K562 [9] is recorded as 35%; with Mus musculus, “Non-toxic”.
